In ChEMBL document CHEMBL1138987, “Development of cyclic gamma-MSH analogues with selective hMC3R agonist and hMC3R/hMC5R antagonist activities” (J Med Chem, 2006):

Tests used:
Melanocortin receptor 4 [1] = target: T1, Melanocortin receptor 4 (Homo sapiens, UniProt P32245); assay: Inhibitory activity against hMC4R transfected in HEK293 cells; type: cell-based
Summary of the method: (§1)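 Competition binding on whole HEK293 cells stably expressing the human receptor, seeded 48 h prior. Binding buffer was MEM, 25 mM HEPES pH 7.4, 0.2% BSA, 1,10-phenanthroline, leupeptin and bacitracin. Cells washed and lysed, then gamma counted. IC50 from nonlinear least-squares fit; mean of two experiments in triplicate.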

Melanocortin receptor 4 [2] = target: T1, Melanocortin receptor 4; assay: Activity against hMC4R transfected in HEK293 cells by intracellular cAMP accumulation; type: functional, cell-based
Summary of the method: (§2)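 HEK293 cells stably transfected with human receptor, grown to confluence in MEM with 10% FBS, seeded 48 h before assay. Cells preincubated 1 min at 37 °C in EBSS with IBMX (0.5 mM stock). Peptide added (10^-10 to 10^-5 M), 3 min at 37 °C. Stopped with ice-cold Tris/EDTA, boiled, cAMP measured by competitive binding kit. EC50 from nonlinear least-squares fit; mean of two experiments in triplicate.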

Melanocortin receptor 5 [3] = target: T2, Melanocortin receptor 5 (Homo sapiens, UniProt P33032); assay: Inhibitory activity against hMC5R transfected in HEK293 cells; type: cell-based; summary of the method: as §1
T2 sequence (P33032 whole entry): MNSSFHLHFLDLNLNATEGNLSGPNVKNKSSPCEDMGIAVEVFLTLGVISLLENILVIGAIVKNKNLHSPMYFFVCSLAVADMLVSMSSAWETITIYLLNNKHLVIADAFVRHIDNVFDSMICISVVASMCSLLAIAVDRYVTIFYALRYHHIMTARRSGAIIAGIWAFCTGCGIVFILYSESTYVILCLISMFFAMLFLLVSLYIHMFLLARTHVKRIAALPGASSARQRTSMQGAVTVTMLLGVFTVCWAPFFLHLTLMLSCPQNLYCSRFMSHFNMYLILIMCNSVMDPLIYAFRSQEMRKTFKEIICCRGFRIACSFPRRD

[4] = target: T3, Melanocyte-stimulating hormone receptor (Homo sapiens, UniProt Q01726); assay: Activity against hMC1R transfected in HEK293 cells by intracellular cAMP accumulation; type: functional, cell-based; summary of the method: as §2
Melanocortin receptor 3 [5] = target: T4, Melanocortin receptor 3 (Homo sapiens, UniProt P41968); assay: Activity against hMC3R transfected in HEK293 cells by intracellular cAMP accumulation; type: functional, cell-based; summary of the method: as §2
T4 sequence (P41968 whole entry): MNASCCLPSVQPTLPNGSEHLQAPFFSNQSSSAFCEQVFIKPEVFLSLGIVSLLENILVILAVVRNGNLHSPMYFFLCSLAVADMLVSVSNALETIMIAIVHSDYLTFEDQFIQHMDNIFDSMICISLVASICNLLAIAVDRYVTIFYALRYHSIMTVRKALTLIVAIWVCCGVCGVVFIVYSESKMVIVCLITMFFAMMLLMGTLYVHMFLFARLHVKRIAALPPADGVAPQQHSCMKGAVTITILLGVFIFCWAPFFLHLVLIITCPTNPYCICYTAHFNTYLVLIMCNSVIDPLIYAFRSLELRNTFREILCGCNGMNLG

[6] = target: T3, Melanocyte-stimulating hormone receptor; assay: Inhibitory activity against hMC1R transfected in HEK293 cells; type: cell-based; summary of the method: as §1
Target sequence in this assay (Q01726 whole entry): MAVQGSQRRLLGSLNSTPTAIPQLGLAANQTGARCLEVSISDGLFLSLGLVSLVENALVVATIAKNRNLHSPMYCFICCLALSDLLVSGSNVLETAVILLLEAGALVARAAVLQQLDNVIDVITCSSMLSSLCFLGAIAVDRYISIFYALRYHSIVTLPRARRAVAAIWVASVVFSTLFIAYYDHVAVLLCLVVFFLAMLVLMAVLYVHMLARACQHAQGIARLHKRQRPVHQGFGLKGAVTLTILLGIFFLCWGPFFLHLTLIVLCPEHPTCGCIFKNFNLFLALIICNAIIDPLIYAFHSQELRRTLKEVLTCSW

Melanocortin receptor 5 [7] = target: T2, Melanocortin receptor 5; assay: Activity against hMC5R transfected in HEK293 cells by intracellular cAMP accumulation; type: functional, cell-based; summary of the method: as §2
Melanocortin receptor 3 [8] = target: T4, Melanocortin receptor 3; assay: Inhibitory activity against hMC3R transfected in HEK293 cells; type: cell-based; summary of the method: as §1

T1 sequence (P32245 whole entry): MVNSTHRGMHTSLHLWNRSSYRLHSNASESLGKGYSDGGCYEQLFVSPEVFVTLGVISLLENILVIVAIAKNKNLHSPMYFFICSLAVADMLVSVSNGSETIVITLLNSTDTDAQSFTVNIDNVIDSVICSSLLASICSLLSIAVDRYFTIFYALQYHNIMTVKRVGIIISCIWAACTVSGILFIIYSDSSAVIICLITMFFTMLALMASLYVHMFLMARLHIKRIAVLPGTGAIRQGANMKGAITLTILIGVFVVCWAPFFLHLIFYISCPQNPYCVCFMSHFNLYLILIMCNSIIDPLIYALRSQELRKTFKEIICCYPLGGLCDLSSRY

Row | IC50 (Melanocortin receptor 4 [1]) | EC50 (Melanocortin receptor 4 [2]) | IC50 (Melanocortin receptor 5 [3]) | EC50 [4] | EC50 (Melanocortin receptor 3 [5]) | IC50 [6] | EC50 (Melanocortin receptor 5 [7]) | IC50 (Melanocortin receptor 3 [8]) | %max (Melanocortin receptor 4 [2]) | %max [4] | %max (Melanocortin receptor 3 [5]) | %max (Melanocortin receptor 5 [7]) | Kb (Melanocortin receptor 3 [5]; read-out: pA2 (converted)) | Kb (Melanocortin receptor 5 [7]; read-out: pA2 (converted)) | SMILES
1 |  |  |  |  |  |  |  |  | 0% | 0% | 0% | 0% |  |  | CCCC[C@@H]1NC(=O)CC[C@@H](C(N)=O)NC(=O)[C@H](Cc2c[nH]c3ccccc23)NC(=O)[C@H](CCCN=C(N)N)NC(=O)[C@@H](Cc2ccc3ccccc3c2)NC(=O)[C@H](Cc2c[nH]cn2)NC1=O
2 | 600 nM | > 1000 nM | 70 nM | > 10000 nM | 300 nM | > 10000 nM | > 10000 nM | 250 nM | 50% | 0% | 27% | 0% |  |  | CCCC[C@@H]1NC(=O)CC[C@@H](C(N)=O)NC(=O)[C@H](Cc2c[nH]c3ccccc23)NC(=O)[C@H](CCCN=C(N)N)NC(=O)[C@@H](Cc2ccccc2)NC(=O)[C@H](CCCC)NC1=O
3 | 65 nM | 130 nM | 1.4 nM | > 1000 nM | > 10000 nM | 1000 nM | > 10000 nM | 1.4 nM | 50% | 0% | 0% | 0% |  |  | CCCC[C@@H]1NC(=O)CC[C@@H](C(N)=O)NC(=O)[C@H](Cc2c[nH]c3ccccc23)NC(=O)[C@H](CCCN=C(N)N)NC(=O)[C@@H](Cc2ccc3ccccc3c2)NC(=O)[C@H](CCC(N)=O)NC1=O
4 | 16 nM | 340 nM | 3.8 nM | > 1000 nM | > 10000 nM | 3000 nM | 200 nM | 6 nM | 31% | 0% | 0% | 10% |  |  | CCCC[C@@H]1NC(=O)CC[C@@H](C(N)=O)NC(=O)[C@H](Cc2c[nH]c3ccccc23)NC(=O)[C@H](CCCN=C(N)N)NC(=O)[C@@H](Cc2ccc3ccccc3c2)NC(=O)[C@H](CCCC)NC1=O
5 | 100 nM | > 10000 nM | 2.3 nM | > 10000 nM | > 10000 nM | > 10000 nM | > 10000 nM | 12 nM |  |  |  |  |  |  | CCCC[C@@H]1NC(=O)CC[C@@H](C(N)=O)NC(=O)[C@H](Cc2c[nH]c3ccccc23)NC(=O)[C@H](CCCN=C(N)N)NC(=O)[C@@H](Cc2ccc3ccccc3c2)NC(=O)[C@H](Cc2cnc[nH]2)NC1=O
6 | 170 nM | 2000 nM | 100 nM | > 10000 nM | 37 nM | > 10000 nM | > 10000 nM | 560 nM | 48% | 0% | 147% | 0% |  |  | CCCC[C@@H]1NC(=O)CC[C@@H](C(N)=O)NC(=O)[C@H](Cc2c[nH]c3ccccc23)NC(=O)[C@H](CCCN=C(N)N)NC(=O)[C@@H](Cc2ccccc2)NC(=O)[C@H](Cc2c[nH]cn2)NC1=O
7 | 150 nM | > 10000 nM | > 10000 nM | > 10000 nM | > 10000 nM | > 10000 nM | > 10000 nM | > 10000 nM | 0% | 0% | 0% | 0% |  |  | CCCC[C@@H]1NC(=O)CC[C@@H](C(N)=O)NC(=O)[C@H](Cc2c[nH]c3ccccc23)NC(=O)[C@H](CCCN=C(N)N)NC(=O)[C@@H](Cc2ccccc2)NC(=O)[C@H](CC(=O)O)NC1=O
8 | 2500 nM | 3000 nM | 110 nM | > 10000 nM | 27 nM | > 10000 nM | 180 nM | 600 nM | 25% | 0% | 108% | 75% |  |  | CCCC[C@@H]1NC(=O)CC[C@@H](C(N)=O)NC(=O)[C@H](Cc2c[nH]c3ccccc23)NC(=O)[C@H](CCCN=C(N)N)NC(=O)[C@@H](Cc2ccccc2)NC(=O)[C@H](C(C)C)NC1=O
9 | 180 nM | 16 nM | 2.2 nM | > 10000 nM | > 10000 nM | 4000 nM | > 10000 nM | 1.7 nM | 13% | 0% | 0% | 0% | 3.98 nM | 2 nM | CCCC[C@@H]1NC(=O)CC[C@@H](C(N)=O)NC(=O)[C@H](Cc2c[nH]c3ccccc23)NC(=O)[C@H](CCCN=C(N)N)NC(=O)[C@@H](Cc2ccc3ccccc3c2)NC(=O)[C@H](C(C)C)NC1=O
10 | 34 nM | > 10000 nM | 44 nM | > 10000 nM | 2800 nM | > 10000 nM | > 10000 nM | 140 nM | 0% | 0% | 7% | 0% |  |  | CCCC[C@@H]1NC(=O)CC[C@@H](C(N)=O)NC(=O)[C@H](Cc2c[nH]c3ccccc23)NC(=O)[C@H](CCCN=C(N)N)NC(=O)[C@@H](Cc2ccc3ccccc3c2)NC(=O)[C@H](CCC(=O)O)NC1=O
11 | 1000 nM | > 10000 nM | 10 nM | > 10000 nM | > 10000 nM | > 10000 nM | > 10000 nM | 13 nM | 0% | 0% | 0% | 0% |  |  | CCCC[C@@H]1NC(=O)CC[C@@H](C(N)=O)NC(=O)[C@H](Cc2c[nH]c3ccccc23)NC(=O)[C@H](CCCN=C(N)N)NC(=O)[C@@H](Cc2ccc3ccccc3c2)NC(=O)[C@@H]2CCCN2C1=O

Row | SMILES | IC50 (Melanocortin receptor 4 [1]) | EC50 (Melanocortin receptor 4 [2]) | IC50 (Melanocortin receptor 5 [3]) | EC50 [4] | EC50 (Melanocortin receptor 3 [5]) | IC50 [6] | EC50 (Melanocortin receptor 5 [7]) | IC50 (Melanocortin receptor 3 [8]) | %max (Melanocortin receptor 4 [2]) | %max [4] | %max (Melanocortin receptor 3 [5]) | %max (Melanocortin receptor 5 [7]) | Kb (Melanocortin receptor 3 [5]; read-out: pA2 (converted)) | Kb (Melanocortin receptor 5 [7]; read-out: pA2 (converted))
12 | CCCC[C@@H]1NC(=O)CC[C@@H](C(N)=O)NC(=O)[C@H](Cc2c[nH]c3ccccc23)NC(=O)[C@H](CCCN=C(N)N)NC(=O)[C@@H](Cc2ccc3ccccc3c2)NC(=O)[C@H](CC(=O)O)NC1=O | 170 nM | > 10000 nM | 220 nM | > 10000 nM | > 10000 nM | > 10000 nM | > 10000 nM | 820 nM |  |  |  |  |  | 
13 | CCCC[C@@H]1NC(=O)CC[C@@H](C(N)=O)NC(=O)[C@H](Cc2c[nH]c3ccccc23)NC(=O)[C@H](CCCN=C(N)N)NC(=O)[C@@H](Cc2ccccc2)NC(=O)[C@@H](CCCN=C(N)N)NC1=O |  |  |  |  |  |  |  |  | 63% | 0% | 112% | 0% |  | 
14 | CCCC[C@@H]1NC(=O)CC[C@@H](C(N)=O)NC(=O)[C@H](Cc2c[nH]c3ccccc23)NC(=O)[C@H](CCCN=C(N)N)NC(=O)[C@@H](Cc2ccc3ccccc3c2)NC(=O)[C@@H](CCCN=C(N)N)NC1=O |  |  |  |  |  |  |  |  | 10% | 0% | 0% | 0% |  | 
15 | CCCC[C@@H]1NC(=O)CC[C@@H](C(N)=O)NC(=O)[C@H](Cc2c[nH]c3ccccc23)NC(=O)[C@H](CCCN=C(N)N)NC(=O)[C@@H](Cc2ccccc2)NC(=O)[C@@H]2CCCN2C1=O | 2700 nM | 10000 nM | 400 nM | > 10000 nM | > 10000 nM | > 10000 nM | 850 nM | 2700 nM |  |  |  |  |  | 
16 | CCCC[C@@H]1NC(=O)CC[C@@H](C(N)=O)NC(=O)[C@H](Cc2c[nH]c3ccccc23)NC(=O)[C@H](CCCN=C(N)N)NC(=O)[C@@H](Cc2ccccc2)NC(=O)[C@H](CCC(N)=O)NC1=O | > 10000 nM | > 10000 nM | 500 nM | 1000 nM | 1700 nM | 1000 nM | 300 nM | 270 nM |  |  |  |  |  | 
17 | CCCC[C@@H]1NC(=O)CC[C@@H](C(N)=O)NC(=O)[C@H](Cc2c[nH]c3ccccc23)NC(=O)[C@H](CCCN=C(N)N)NC(=O)[C@@H](Cc2ccccc2)NC(=O)[C@@H](CCC(=O)O)NC1=O |  |  |  |  |  |  |  |  | 0% | 0% | 54% | 0% |  | 
18 | CCCC[C@@H]1NC(=O)CC[C@@H](C(N)=O)NC(=O)[C@H](Cc2c[nH]c3ccccc23)NC(=O)[C@H](CCCN=C(N)N)NC(=O)[C@@H](Cc2ccccc2)NC(=O)[C@H]2CCCN2C1=O |  |  |  |  |  |  |  |  | 0% | 0% | 0% | 10% |  | 
19 | CCCC[C@@H]1NC(=O)CC[C@@H](C(N)=O)NC(=O)[C@H](Cc2c[nH]c3ccccc23)NC(=O)[C@H](CCCN=C(N)N)NC(=O)[C@@H](Cc2ccccc2)NC(=O)[C@@H](CCC(N)=O)NC1=O |  |  |  |  |  |  |  |  | 0% | 20% | 60% | 8% |  | 
20 | CCCC[C@@H]1NC(=O)CC[C@@H](C(N)=O)NC(=O)[C@H](Cc2c[nH]c3ccccc23)NC(=O)[C@H](CCCN=C(N)N)NC(=O)[C@@H](Cc2ccccc2)NC(=O)[C@H](CCC(=O)O)NC1=O | > 10000 nM | > 10000 nM | 3060 nM | > 10000 nM | 4300 nM | > 10000 nM | > 10000 nM | 1200 nM |  |  |  |  |  | 
21 | CCCC[C@@H]1NC(=O)CC[C@@H](C(N)=O)NC(=O)[C@H](Cc2c[nH]c3ccccc23)NC(=O)[C@H](CCCN=C(N)N)NC(=O)[C@@H](Cc2ccccc2)NC(=O)[C@H](CCCN=C(N)N)NC1=O | 270 nM | 174 nM | 68 nM | > 10000 nM | 1.2 nM | 1400 nM | > 10000 nM | 140 nM |  |  |  |  |  | 
22 | CCCC[C@@H]1NC(=O)CC[C@@H](C(N)=O)NC(=O)[C@H](Cc2c[nH]c3ccccc23)NC(=O)[C@H](CCCN=C(N)N)NC(=O)[C@@H](Cc2ccc3ccccc3c2)NC(=O)[C@@H](CC(=O)O)NC1=O |  |  |  |  |  |  |  |  | 0% | 0% | 0% | 0% |  | 
